In ChEMBL document CHEMBL5252538, “β-Lactam analogues of combretastatin A-4 prevent metabolic inactivation by glucuronidation in chemoresistant HT-29 colon cancer cells” (Eur J Med Chem, 2017):
The source made the active and inactive calls. The rule behind the calls is not given here.

What was measured:
HT-29 [1] = experiment: Induction of cell cycle arrest in human HT-29 cells assessed as accumulation of cells at G0/G1 phase at 1 uM incubated for 24 hrs by RAase A/PI staining based flow cytometry analysis (reference value: 57%); format: functional
HT-29 [2] = experiment: Induction of cell cycle arrest in human HT-29 cells assessed as accumulation of cells at G2/M phase at 1 uM incubated for 24 hrs by RAase A/PI staining based flow cytometry analysis (reference value: 16%); format: functional
HT-29 [3] = experiment: Induction of cell cycle arrest in human HT-29 cells assessed as accumulation of cells at G0/G1 phase at 1 uM incubated for 24 hrs in presence of 2,3-bis(amino((2aminophenyl)thio)methylene)succinonitrile by RAase A/PI staining based flow cytometry analysis (reference value: 57%); format: functional
HT-29 [4] = experiment: Induction of cell cycle arrest in human HT-29 cells assessed as accumulation of cells at G2/M phase at 1 uM incubated for 24 hrs in presence of 2,3-bis(amino((2-aminophenyl)thio)methylene)succinonitrile by RAase A/PI staining based flow cytometry analysis (reference value: 16%); format: functional
MCF7 = experiment: Antiproliferative activity against […] human MCF7 cells assessed as inhibition of cell growth incubated for 72 hrs by alamar blue assay; format: functional, cell-based; settings: MCF7, 72 h
Procedure, shortened: (§1)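 Cells seeded 24 h before treatment (HL-60 4 × 10⁴, MCF-7 5 × 10³ per well), then given medium, vehicle (1% ethanol v/v) or serial dilutions (eight concentrations) for 72 h. Alamar Blue (10% v/v) added for 3–5 h at 37 °C in the dark, fluorescence read at ex 530/em 590 nm. Viability expressed relative to vehicle (100%), IC50 from dose–response curves; three experiments in triplicate.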

HL-60 = experiment: Antiproliferative activity against […] human HL-60 cells assessed as inhibition of cell growth incubated for 72 hrs by alamar blue assay; format: functional, cell-based; settings: HL-60, 72 h; procedure, shortened: as §1
HT-29 [5] = experiment: Antiproliferative activity against combretastatin A-4 resistant human HT-29 cells assessed as inhibition of cell growth incubated for 72 hrs by SRB assay; format: functional, cell-based; settings: HT-29, 72 h
Procedure, shortened: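 HT-29 (DMEM Glutamax, 10% FBS) seeded at 1 × 10⁴ cells/well, treated after 24 h with vehicle (1% ethanol v/v) or serial dilutions (eight concentrations) for 72 h; viability measured by sulforhodamine B protocol. Percent viability relative to vehicle control, IC50 from dose–response curves; mean of three experiments in triplicate.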

HT-29 [6] = experiment: Induction of cell cycle arrest in human HT-29 cells assessed as accumulation of cells in G2/M phase at 1 uM incubated for 24 to 72 hrs by RNase/PI staining based flow cytometry analysis; format: functional; settings: time 24-72 hrs
HT-29 [7] = experiment: Induction of cell cycle arrest in human HT-29 cells assessed as accumulation of cells in sub-G1 phase at 1 uM incubated for 72 hrs by RNase/PI staining based flow cytometry analysis (reference value: 6%); format: functional
Tubulin (Homo sapiens) [8] = target: T1, Tubulin (Homo sapiens) (UniProt P68371+Q9H4B7+P0DPH7+P68366+Q13509+Q71U36+P04350+Q3ZCM7+P07437+P68363+Q9BQE3+Q6PEY2+Q13885+Q9BVA1+Q9BUF5); experiment: Induction of microtubule disruption in human HT-29 cells assessed as effect on microtubule organization at 1 uM incubated for 16 hrs by immunofluorescence based confocal microscopic analysis; format: cell-based
HT-29 [9] = experiment: Induction of cell cycle arrest in human HT-29 cells assessed as accumulation of cells in sub-G1 phase at 0.5 uM incubated for 72 hrs by RNase/PI staining based flow cytometry analysis (reference value: 6%); format: functional
Procedure, shortened: (§2)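 HT-29 treated with vehicle (0.1% ethanol v/v) or compound at 0.5 µM for 24, 48 and 72 h. Adherent plus detached cells collected, fixed overnight in ice-cold 70% ethanol at −20 °C, stained with PI (50 µg/mL) plus RNase A (50 µg/mL) 30 min at 37 °C. 10,000 cells analysed by flow cytometry at 488 nm; sub-G1, G0/G1, G2/M gated on DNA content; mean of three experiments.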

HT-29 [10] = experiment: Induction of cell cycle arrest in human HT-29 cells assessed as accumulation of cells at G2/M phase at 0.5 uM incubated for 72 hrs by RNase/PI staining based flow cytometry analysis relative to control; format: functional; procedure, shortened: as §2
HT-29 [11] = experiment: Induction of cell cycle arrest in human HT-29 cells assessed as reduction in cells in G0 phase at 0.5 uM incubated for 72 hrs by RNase/PI staining based flow cytometry analysis; format: functional; procedure, shortened: as §2
HT-29 [12] = experiment: Induction of cell cycle arrest in human HT-29 cells assessed as reduction in cells in S phase at 0.5 uM incubated for 72 hrs by RNase/PI staining based flow cytometry analysis; format: functional; procedure, shortened: as §2
Tubulin (Homo sapiens) [13] = target: T1, Tubulin (Homo sapiens); experiment: Induction of microtubule disruption in human HT-29 cells assessed as complete loss of microtubule structure incubated for 16 hrs by immunofluorescence based confocal microscopic analysis; format: cell-based
Procedure, shortened: (§3)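 Fixed in 4% paraformaldehyde, permeabilised in 0.5% Triton X-100, blocked in 5% BSA, stained with anti-α-tubulin-FITC (DM1A, 1:100, 2 h) and Alexa Fluor 488, DAPI counterstain; confocal imaging, three occasions.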

Tubulin (Homo sapiens) [14] = target: T1, Tubulin (Homo sapiens); experiment: Induction of microtubule disruption in human HT-29 cells assessed as appearance of multiple micronucleus incubated for 16 hrs by immunofluorescence based confocal microscopic analysis; format: cell-based; procedure, shortened: as §3

| SMILES | Activity (HT-29 [1]) [%] | Activity (HT-29 [2]) [%] | Activity (HT-29 [3]) [%] | Activity (HT-29 [4]) [%] | IC50 (MCF7) [nM] | IC50 (HL-60) [nM] | IC50 (HT-29 [5]) [nM] | Activity (HT-29 [6]) | Activity (HT-29 [7]) [%] | Activity (Tubulin (Homo sapiens) [8]) | Activity (HT-29 [9]) [%] | Activity (HT-29 [10]) [%] | Activity (HT-29 [11]) | Activity (HT-29 [12]) | Activity (Tubulin (Homo sapiens) [13]) | Activity (Tubulin (Homo sapiens) [14]) |
| --- | --- | --- | --- | --- | --- | --- | --- | --- | --- | --- | --- | --- | --- | --- | --- | --- |
| COc1ccc(C2C(c3ccccc3)C(=O)N2c2cc(OC)c(OC)c(OC)c2)cc1O (mixture of isomers) | 60 | 16 | 26 | 58 | 4 | 2 | 430 | inactive | 5 | inactive | – | – | – | – | – | – |
| COc1ccc(C2C(c3ccccc3)C(=O)N2c2cc(OC)c(OC)c(OC)c2)cc1 (mixture of isomers) | – | – | – | – | 15 | 24 | 22 | – | – | – | 19 | 50 | Active | Active | Active | Active |
